Results on two compounds are retold here after paper PMC3957490 (Neuron, 2014).

What is called IC50 is the concentration that gives 50% inhibition.

Common to all, as to type: cell-based
The target in assay [1] is T1, 2AC1/2BAC2 (GluN1/GluN2A/GluN2B triheteromer) (Rattus norvegicus, UniProt P35439+Q00959+Q00960). Nature of the assay: two-electrode voltage clamp, Xenopus oocytes.
For assay [2], the target named is T2, wt 2A/2A (wild type GluN1/GluN2A) (Rattus norvegicus, UniProt P35439+Q00959). Nature of the assay: two-electrode voltage clamp, Xenopus oocytes. In outline: (§1)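 Oocytes injected with about 10 ng total cRNA of rat GluN1-1a plus wild-type or C1/C2-tagged GluN2 (tagged at 1:6:6); two-electrode voltage clamp. GluN2A-selective antagonists: 100 μM glutamate + 3 μM glycine. Divalent metal inhibitor: 50 μM glutamate + 50 μM glycine, −20 mV, kept below 300 nM, pH 7.3 (also 7.8, 6.8). GluN2B-selective antagonists: 100 μM glutamate + 50 μM glycine, −40 mV. IC50 from fitted concentration-response data, mean ± SEM over N oocytes.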
T2 sequence (Q00959 23-1464, other chains not shown): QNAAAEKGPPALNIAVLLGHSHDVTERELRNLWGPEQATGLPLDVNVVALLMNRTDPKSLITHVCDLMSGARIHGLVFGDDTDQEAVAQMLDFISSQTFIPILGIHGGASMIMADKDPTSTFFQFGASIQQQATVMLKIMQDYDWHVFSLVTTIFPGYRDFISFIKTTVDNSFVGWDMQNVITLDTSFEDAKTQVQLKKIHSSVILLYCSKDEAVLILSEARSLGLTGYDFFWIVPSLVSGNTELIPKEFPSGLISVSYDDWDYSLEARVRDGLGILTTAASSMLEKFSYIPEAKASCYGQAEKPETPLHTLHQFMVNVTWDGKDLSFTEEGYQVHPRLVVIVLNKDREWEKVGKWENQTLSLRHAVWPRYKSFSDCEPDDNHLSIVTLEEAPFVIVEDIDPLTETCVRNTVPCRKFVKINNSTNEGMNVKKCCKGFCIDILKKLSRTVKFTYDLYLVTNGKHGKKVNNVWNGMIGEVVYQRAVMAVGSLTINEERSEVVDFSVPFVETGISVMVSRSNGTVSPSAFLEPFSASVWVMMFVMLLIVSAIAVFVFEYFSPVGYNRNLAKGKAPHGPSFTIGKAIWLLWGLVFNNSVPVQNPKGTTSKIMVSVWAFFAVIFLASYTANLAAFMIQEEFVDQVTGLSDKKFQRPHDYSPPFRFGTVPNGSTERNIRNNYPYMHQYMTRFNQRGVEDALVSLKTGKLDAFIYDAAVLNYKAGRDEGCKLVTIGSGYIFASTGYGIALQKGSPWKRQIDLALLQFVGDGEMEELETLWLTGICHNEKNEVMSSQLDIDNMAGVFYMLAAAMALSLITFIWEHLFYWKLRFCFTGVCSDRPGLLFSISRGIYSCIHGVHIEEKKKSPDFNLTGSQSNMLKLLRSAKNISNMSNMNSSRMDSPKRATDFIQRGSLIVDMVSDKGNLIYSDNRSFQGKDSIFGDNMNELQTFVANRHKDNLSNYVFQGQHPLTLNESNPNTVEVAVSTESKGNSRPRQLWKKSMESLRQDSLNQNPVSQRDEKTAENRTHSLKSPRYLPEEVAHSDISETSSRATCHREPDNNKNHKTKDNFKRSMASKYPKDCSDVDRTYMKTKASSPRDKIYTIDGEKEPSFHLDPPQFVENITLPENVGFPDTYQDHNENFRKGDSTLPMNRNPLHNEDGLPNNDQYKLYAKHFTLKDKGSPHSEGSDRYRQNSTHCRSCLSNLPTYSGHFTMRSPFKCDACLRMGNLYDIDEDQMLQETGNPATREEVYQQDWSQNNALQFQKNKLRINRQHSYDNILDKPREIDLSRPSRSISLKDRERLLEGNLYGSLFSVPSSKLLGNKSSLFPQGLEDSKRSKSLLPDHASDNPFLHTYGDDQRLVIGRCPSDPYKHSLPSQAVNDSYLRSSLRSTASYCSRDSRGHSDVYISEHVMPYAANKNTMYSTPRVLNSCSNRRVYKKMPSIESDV
(Two-electrode voltage clamp is typically applied to oocytes expressing channels or transporters.)

Assay [3] deals with T3, 2AC1/2AC2 (tagged GluN1/GluN2A) (Rattus norvegicus, UniProt P35439+Q00959). Nature of the assay: two-electrode voltage clamp, Xenopus oocytes. Put shortly:
as §1

For assay [4], the target named is T1, 2AC1/2BAC2 (GluN1/GluN2A/GluN2B triheteromer). Nature of the assay: whole-cell patch clamp, HEK293 cells. The following applies: agonist; […] glutamate, […] glycine. On the technique in general: Patch clamp records ionic current or voltage across a cell membrane.
In assay [5] the target is wt 2B/2B (wild type GluN1/GluN2B) (Rattus norvegicus, UniProt P35439+Q00960). Nature of the assay: whole-cell patch clamp, HEK293 cells. The following applies: agonist; […] glutamate, […] glycine.
Assay [6] concerns the target T2, wt 2A/2A (wild type GluN1/GluN2A). Nature of the assay: whole-cell patch clamp, HEK293 cells. The following applies: agonist; […] glutamate, […] glycine.
Assay [7] addresses 2BAC1/2BAC2 (tagged GluN1/GluN2B with GluN2A CTD) (Rattus norvegicus, UniProt P35439+Q00960). Nature of the assay: whole-cell patch clamp, HEK293 cells. The following applies: agonist; […] glutamate, […] glycine.
The target of assay [8] is T3, 2AC1/2AC2 (tagged GluN1/GluN2A). Nature of the assay: whole-cell patch clamp, HEK293 cells. The following applies: agonist; […] glutamate, […] glycine.

T3 sequence (Q00959 23-1464, other chains not shown): as above
T1 sequence (Q00959 23-1464, other chains not shown): as above

For the compound `O=C(NNC(=O)c1ccc(CNS(=O)(=O)c2ccc(F)c(Cl)c2)cc1)c1ccccc1` [TCN-201], the IC50 worked out at 1350 ± 130 nM in assay [1], 370 ± 30 nM in assay [2] and 360 ± 20 nM in assay [3].

For the compound `N[C@@H](CCC(=O)O)C(=O)O` [glutamate], the “Brief glutamate activation (5 ms) / τweighted” value worked out at 57 ± 4 ms in assay [4]; 314 ± 13 ms in assay [5]; 32 ± 1 ms in assay [6]; 274 ± 24 ms in assay [7]; 33 ± 2 ms in assay [8].
